According to PubChem BioAssay AID1515 (The Scripps Research Institute Molecular Screening Center, 2009):
The campaign covered roughly 220,000 compounds. About 440 (0.2%) were called active. The sample as a whole holds a higher share of actives than the screen did. Values without a mark were called inactive.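 Rule for the calls: active = inhibition above the campaign mean of all tested compounds plus 3 SD (cut at about 14% in these data); inactive = the rest.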

target: Serine hydrolase RBBP9 (Homo sapiens) (UniProt O75884); experiment: human RBBP9 inhibitors, primary screen, biochemical, fluorescence polarization, FP-Rh probe, HTS (AID 1515); details: recombinant RBBP9, FP-Rh probe fluorescence polarization; at 7.94 µM; active compounds read high;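 note: plate controls were DMSO wells with RBBP9 for no effect and wells lacking RBBP9 protein for full effect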
Sequence (O75884 whole entry, looked up): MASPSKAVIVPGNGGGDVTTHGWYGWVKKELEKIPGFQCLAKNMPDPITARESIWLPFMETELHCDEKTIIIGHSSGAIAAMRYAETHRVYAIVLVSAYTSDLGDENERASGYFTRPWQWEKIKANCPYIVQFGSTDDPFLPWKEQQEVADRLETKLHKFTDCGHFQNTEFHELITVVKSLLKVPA
Outline: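 System: RBBP9 protein / Buffer or medium: Tris/NaCl buffer pH 8.0 with 0.1% Pluronic / Probe or stimulus: Serine-hydrolase probe FP-Rh, 375 nM pre-mixing / Dosing: 7.94 µM single dose, 0.794% DMSO / Times: enzyme-compound preincubation 30 min, then probe labeling 45 min, 25 °C / Technique: fluorescence polarization (mP), excitation 525 nm, emission 598 nm / Replication: singlicate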

Q: With `CCCc1nc2oc3c(OCC)ncnc3c2c2c1COC(C)(C)C2` as the compound, how does the inhibition read?
A: -0.01%

Q: How did the inhibition turn out when `CC1(C)CC(=O)C2=C(C1)N=C1SCCC(=O)N1C2c1ccc(C(F)(F)F)cc1` (stereo unspecified) was run?
A: -1.93%

Q: `Cc1ccccc1NS(=O)(=O)CCCCC(Cl)(Cl)Cl` was tested. Which inhibition did it give?
A: 2.33%

Q: For `CC(=O)NC1C(Oc2ccc(C=O)cc2)OC(COC(C)=O)C(OC(C)=O)C1OC(C)=O` (stereo unspecified), which inhibition is on record?
A: -10.2%

Q: How did the inhibition turn out when `O=C1CC(c2ccccc2)=NN1c1ccc([N+](=O)[O-])cc1` was run?
A: -12.2%

Q: Which inhibition does the source give for `CCN(C(=O)Cc1nc(N)n[nH]1)C1(C(=O)Nc2ccccc2)CCCCC1` here?
A: 4.99%

Q: How did the inhibition turn out when `CC(=O)Nc1ccc(NC(=S)NC(=O)c2ccc([N+](=O)[O-])c(C)c2)cc1` was run?
A: 6.76%

Q: `CCC(=O)Nc1ccc(C(=O)Nc2cccc(OC)c2)cc1` was tested. Which inhibition did it give?
A: -4.79%

Q: For `CCOC(=O)c1ccc(N=C2SC(C(=O)NC)CC(=O)N2CCc2ccccc2)cc1` (stereo unspecified), which inhibition is on record?
A: -5.9%

Q: With `COc1cccc(NC(=O)NCc2ccc(F)cc2)c1` as the compound, how does the inhibition read?
A: -0.62%

Q: With `COC(=O)c1ccccc1NC(=O)Cc1ccccc1OC` as the compound, how does the inhibition read?
A: 6.78%

Q: For `CCNC(=S)NNC(=O)C1CCN(Cc2ccccc2)CC1`, which inhibition is on record?
A: -3.59%

Q: How did the inhibition turn out when `COc1ccccc1N1CCN(CC(=O)NCCc2ccc(S(N)(=O)=O)cc2)CC1` was run?
A: 0.48%

Q: How did the inhibition turn out when `COc1ccc(/C=N/NC(=O)c2ccccc2)cc1OS(=O)(=O)c1ccccc1` was run?
A: -7.38%

Q: How did the inhibition turn out when `CC(=O)c1ccc(NC(=O)c2ccc3c(Cl)c4c(nc3c2)CCCC4)cc1` was run?
A: -3.32%

Q: `CCc1ccccc1NC1c2ccccc2C(=O)N1c1cccnc1` (stereo unspecified) was tested. Which inhibition did it give?
A: 19.1% (active)

Q: With `COc1ccc(NC(=O)Nc2ccc3nsnc3c2)cc1` as the compound, how does the inhibition read?
A: -1.59%

Q: `O=C1/C(=C\c2cccnc2)CN(Cc2ccccc2)C/C1=C\c1cccnc1` was tested. Which inhibition did it give?
A: -6.31%

Q: `CC(C)c1ccc(Nc2nnc(SCC(=O)c3nnc(-c4ccccc4)o3)s2)cc1` was tested. Which inhibition did it give?
A: -10.9%

Q: How did the inhibition turn out when `C=CCn1c(COc2ccccc2F)nnc1SCC(=O)N1CC(=O)Nc2ccccc21` was run?
A: -3.31%

Q: `Cc1ccc(S(=O)(=O)N(C)C)cc1NC(=O)c1n[nH]c(=O)c2ccccc12` was tested. Which inhibition did it give?
A: 1.59%

Q: Which inhibition does the source give for `CCOC(=O)NN1C(=O)c2ccccc2NC1c1ccccc1O` (stereo unspecified) here?
A: 0.52%

Q: `COc1ccc(NS(=O)(=O)c2cc(NC(=O)CC(=O)c3ccc([N+](=O)[O-])cc3)ccc2C)cc1` was tested. Which inhibition did it give?
A: 28.9% (active)

Q: How did the inhibition turn out when `Nn1c(Cc2cccc3ccccc23)nnc1SCC(=O)N1CC(=O)Nc2ccccc21` was run?
A: 15.1% (active)

Q: With `Cc1ccc(S(=O)(=O)/N=C(\CN2CCOCC2)N2CCOCC2)cc1` as the compound, how does the inhibition read?
A: 5.6%

Q: `O=C(NCCCn1ccnc1)C(=O)NCC1OCCN1S(=O)(=O)c1cc(F)ccc1F` (stereo unspecified) was tested. Which inhibition did it give?
A: -2.12%
